Reference: ChEMBL document CHEMBL4002598, “Fusaric acid and analogues as Gram-negative bacterial quorum sensing inhibitors” (Eur J Med Chem, 2017)
In brackets after ≈: the same amount, converted by molar mass. Activity calls are given as the source filed them. No cut-off for these calls is given here.

Legend:
[1] = biological target: T1, HTH-type quorum-sensing regulator RhlR (Pseudomonas aeruginosa (strain ATCC 15692 / PAO1 / 1C / PRS 101 / LMG12228)) (UniProt P54292); assay: Inhibition of RhlR-dependent quorum sensing activity in Pseudomonas aeruginosa harboring reporter plasmid rhlA-gfp assessed as reduction in GFP expression up to 100 ug/ml measured every 15 mins for 14 hrs by fluorescence assay
T1 sequence (whole entry): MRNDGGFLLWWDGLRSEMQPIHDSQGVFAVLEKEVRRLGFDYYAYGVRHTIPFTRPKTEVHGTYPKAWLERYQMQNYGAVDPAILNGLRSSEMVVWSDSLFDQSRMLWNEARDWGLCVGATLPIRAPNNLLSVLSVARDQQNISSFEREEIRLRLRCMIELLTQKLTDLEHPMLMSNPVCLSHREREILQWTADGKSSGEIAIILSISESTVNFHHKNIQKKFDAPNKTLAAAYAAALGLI
Method in brief: (§1)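 P. aeruginosa lasB-gfp and rhlA-gfp reporters, grown 16 h at 37 °C with shaking, then diluted to OD450 0.1 in BT minimal medium (10% A10, 0.5% glucose, 0.5% Casamino Acids). No added signal molecule. Fluorescence at 485/535 nm and growth monitored every 15 min for 14 h at 34 °C. Concentrations up to 100 µg/ml.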

Saccharomyces cerevisiae = assay: Inhibition of yeast Pma1 at 100 uM preincubated for 30 mins by spectrophotometric method
Method in brief: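 Pma1 purified from Saccharomyces cerevisiae plasma membrane, 0.5 µg per reaction. Enzyme preincubated 30 min at room temperature with 100 µM compound. Reaction buffer: 5 mM ATP, 10 mM MgSO4, 50 mM KNO3, 5 mM NaN3, 3.5 mM molybdate, 20 mM MES-KOH pH 5.9. Run 30 min, then stopped with acidic molybdate/ascorbate/SDS. Released phosphate read at 860 nm after arsenite-citrate treatment (Baginski method).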

Pseudomonas aeruginosa [2] = assay: Inhibition of LasR-dependent quorum sensing activity in Pseudomonas aeruginosa harboring reporter plasmid lasB-GFP assessed as reduction in GFP expression up to 100 ug/ml measured every 15 mins for 14 hrs by fluorescence assay; method in brief: as §1
[3] = Inhibition of LuxR-dependent quorum sensing activity in Escherichia coli harboring reporter plasmid LuxI-GFP assessed as reduction in 3-oxo-C6-HSL-induced GFP expression measured every 15 mins for 14 hrs by fluorescence assay
Method in brief: (§2)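 luxI-gfp E. coli reporter grown 16 h at 37 °C, shaking 180 rpm, then diluted to OD450 0.1 in BT minimal medium with 10% A10, 0.5% glucose and 0.5% Casamino Acids. 3-oxo-C6-HSL added at 10 nM final. Compounds run in triplicate as 2-fold dilutions from 100 μg/ml. GFP (ex 485/em 535) and OD450 read every 15 min for 14 h at 34 °C. IC50 taken from GFP curves.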

Escherichia coli [4] = assay: Growth inhibition of Escherichia coli at 0.39 to 100 ug/ml; method in brief: as §2
Escherichia coli [5] = assay: Inhibition of LuxR-dependent quorum sensing activity in Escherichia coli harboring reporter plasmid LuxI-GFP assessed as reduction in 3-oxo-C6-HSL-induced GFP expression up to 100 ug/ml measured every 15 mins for 14 hrs by fluorescence assay; method in brief: as §2
Escherichia coli [6] = assay: Inhibition of LuxR-dependent quorum sensing activity in Escherichia coli harboring reporter plasmid LuxI-GFP assessed as reduction in 3-oxo-C6-HSL-induced GFP expression at 6.2 to 50 ug/ml measured every 15 mins for 14 hrs by fluorescence assay
Pseudomonas aeruginosa [7] = assay: Growth inhibition of Pseudomonas aeruginosa at >125 ug/ml
Pseudomonas aeruginosa [8] = assay: Inhibition of LasR-dependent quorum sensing activity in Pseudomonas aeruginosa harboring reporter plasmid lasB-GFP assessed as reduction in GFP expression at >125 ug/ml measured every 15 mins for 14 hrs by fluorescence assay
Method in brief: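 P. aeruginosa lasB-gfp monitor: 16 h overnight culture (37 °C, 180 rpm) diluted to OD450 0.1 in BT minimal medium plus 10% A10, 0.5% glucose, 0.5% Casamino Acids. No signal molecule added. GFP at ex 485/em 535 nm with growth, every 15 min over 14 h at 34 °C. Triplicate, 2-fold dilutions from 1000 μg/ml.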

[9] = Inhibition of quorum sensing system in Agrobacterium tumefaciens harboring traG-LacZ reporter fusion measured after 4 hrs by beta-galactosidase reporter gene assay

SMILES | inhibition [1] | inhibition (Saccharomyces cerevisiae) | inhibition (Pseudomonas aeruginosa [2]) | IC50 [3] [µg/mL] | growth inhibition (GI) (Escherichia coli [4]) | inhibition (Escherichia coli [5]) | inhibition (Escherichia coli [6]) | growth inhibition (GI) (Pseudomonas aeruginosa [7]) | inhibition (Pseudomonas aeruginosa [8]) | IC50 [9] [µM]
COC(=O)c1ccc(OCC2CC2)cn1 | inactive | inactive | inactive | 14 (≈ 67.6 µM) | Non-Toxic |  |  |  |  | 
COc1ccc2c(-c3ccc(C(=O)O)nc3)ccnc2c1 | inactive | inactive | inactive |  |  |  |  |  |  | 
O=C(O)c1ccc(-c2ccnc3ccccc23)cn1 | inactive | inactive | inactive |  |  |  |  |  |  | 
O=C(O)c1ccc(OCC2CC2)cn1 | inactive | inactive | inactive |  | Toxic | Active |  |  |  | 
COC(=O)c1ccc(-c2ccc3cn(C)nc3c2)cn1 | inactive | inactive | inactive |  |  |  |  |  |  | 
O=C(COc1ccc(C(=O)O)nc1)Nc1ccccc1 | inactive | inactive | inactive |  | Non-Toxic | inactive |  |  |  | 
O=C(O)c1ccc(Cc2ccccc2)cn1 | inactive | inactive | inactive |  |  |  |  |  |  | 
COC(=O)c1ccc(-c2ccnc3cc(OC)ccc23)cn1 | inactive | inactive | inactive |  |  |  |  |  |  | 
Cc1ccc(-c2ccc(C(=O)O)nc2)s1 | inactive | inactive | inactive |  |  |  |  |  |  | 
CCCOc1ccc(C(=O)OC)nc1 | inactive | inactive | inactive |  | Non-Toxic |  |  |  |  | 
Cc1cc(-c2ccc(C(=O)O)nc2)c2ccccc2n1 | inactive | inactive | inactive |  | Non-Toxic | inactive |  |  |  | 
O=C(O)c1ccc(-c2ccccc2)cn1 | inactive | inactive | inactive |  |  |  |  |  |  | 
Cc1ccc(-c2ccc(C(=O)O)nc2)cc1 | inactive | inactive | inactive |  |  |  |  |  |  | 
O=C(O)c1ccc(-c2nccs2)cn1 | inactive | inactive | inactive |  | Non-Toxic | inactive |  |  |  | 
CCOC(=O)c1ccc(Br)cn1 | inactive | inactive | inactive |  |  |  |  |  |  | 
CCCNC(=O)c1ccc(NCCC)cn1 | inactive | inactive | inactive |  |  |  |  |  |  | 
CCOC(=O)c1ccc(CSCC)cn1 | inactive | inactive | inactive |  |  |  |  |  |  | 
C=CCSS/C=C\C[S+]([O-])CC=C (stereo unspecified) [(Z)-Ajoene] |  |  |  | 4 (≈ 17.1 µM) |  |  |  |  |  | 
COc1cccc(-c2ccc(C(=O)O)nc2)n1 | inactive | inactive | inactive |  |  |  |  |  |  | 
COC(=O)c1ccc(-c2cc(C)nc3ccccc23)cn1 | inactive | inactive | inactive |  |  |  |  |  |  | 
CCCCc1ccc(C(=O)OCC)nc1 | inactive | inactive | inactive | 55 (≈ 265 µM) | Non-Toxic |  | Active |  |  | 

SMILES | inhibition [1] | inhibition (Saccharomyces cerevisiae) | inhibition (Pseudomonas aeruginosa [2]) | IC50 [3] [µg/mL] | growth inhibition (GI) (Escherichia coli [4]) | inhibition (Escherichia coli [5]) | inhibition (Escherichia coli [6]) | growth inhibition (GI) (Pseudomonas aeruginosa [7]) | inhibition (Pseudomonas aeruginosa [8]) | IC50 [9] [µM]
COC(=O)c1ccc(-c2ccco2)cn1 | inactive | inactive | inactive |  |  |  |  |  |  | 
COC(=O)c1ccc(-c2nccs2)cn1 | inactive | inactive | inactive |  |  |  |  |  |  | 
COC(=O)c1ccc(-c2cccc(OC)n2)cn1 | inactive | inactive | inactive | 95 (≈ 389 µM) | Non-Toxic |  |  |  |  | 
O=C(O)c1ccc(Br)cn1 | inactive | inactive | inactive |  |  |  |  |  |  | 
O=C(O)c1ccc(-c2ccco2)cn1 | inactive | inactive | inactive |  | Toxic | Active |  |  |  | 
O=C(O)c1ccc(-c2cccc3ccccc23)cn1 | inactive | inactive | inactive |  |  |  |  |  |  | 
COC(=O)c1ccc(Br)cn1 | inactive | inactive | inactive |  |  | inactive |  | Non-Toxic | Active | 
COC(=O)c1ccc(-c2ccc(C)s2)cn1 | inactive | inactive | inactive |  |  |  |  |  |  | 
CCOC(=O)c1ccc(-c2cccc3ccccc23)cn1 | inactive | inactive | inactive |  |  |  |  |  |  | 
COC(=O)c1ccc(Cc2ccccc2)cn1 | inactive | inactive | inactive |  |  |  |  |  |  | 
CCOC(=O)c1ccc(-c2ccc(C)cc2)cn1 | inactive | inactive | inactive |  |  |  |  |  |  | 
CCCOc1ccc(C(=O)O)nc1 | inactive | inactive | inactive |  | Toxic | Active |  |  |  | 
COc1ccc2nccc(-c3ccc(C(=O)O)nc3)c2c1 | inactive | inactive | inactive |  | Non-Toxic | inactive |  |  |  | 
O=C(O)COc1ccc(C(=O)O)nc1 | inactive | inactive | inactive |  |  | inactive |  |  |  | 
COC(=O)c1ccc(-c2ccnc3ccccc23)cn1 | inactive | inactive | inactive |  | Non-Toxic | inactive |  |  |  | 
CCOC(=O)c1ccc(-c2ccccc2)cn1 | inactive | inactive | inactive | 12 (≈ 52.8 µM) | Non-Toxic |  |  |  |  | 
COC(=O)c1ccc(OCC(=O)Nc2ccccc2)cn1 | inactive | inactive | inactive | 64 (≈ 224 µM) | Non-Toxic |  |  |  |  | 
O=[N+]([O-])c1cc[n+]([O-])cc1 |  |  |  |  |  |  |  |  |  | 171
COC(=O)c1ccc(-c2ccnc3ccc(OC)cc23)cn1 | inactive | inactive | inactive |  |  |  |  |  |  | 
Cn1cc2ccc(-c3ccc(C(=O)O)nc3)cc2n1 | inactive | inactive | inactive |  |  |  |  |  |  | 
